Yeast life ext = extends the lifespan of yeast; inhibition of the nicotinamide effect, % at 10 µM; 0.68% of 130,000 active; S. cerevisiae growth with nicotinamide, OD615; deaD strain in restrictive glucose medium; AID 775;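 active = inhibition above a set limit, placed 3 SD over the median of all compounds, cut at about 26% in these data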
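Material: Modified budding yeast, DeaD strain | Medium: Restrictive glucose medium | Probe or stimulus: 1.5 mM nicotinamide | Dosing: Single dose 10 µM compound, 0.25% DMSO | Times: 48 h at 30 °C | Technique: OD615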
RAM inhibit = inhibitors of the yeast RAM network. S. cerevisiae dse1pr::URA3 reporter, 5-FOA growth OD615, 2 d; analog-sensitive cbk1-as2 kinase mutant strain. inhibition, % at 50 µM. 1.8% of 190,000 active;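 active = inhibition above a set limit, 3 SD over mean compound inhibition, cut at about 8.4% in these data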;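 note: inhibition rescues growth on 5-FOA so higher OD means more RAM inhibition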
Yeast growth inh = chemicals that inhibit yeast BB579 growth in restrictive medium (lifespan-shortening candidates); S. cerevisiae BB579 growth, OD615, 48 h; inhibition, % at 10 µM; 0.51% of 140,000 active; AID 804;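 active = inhibition above a set limit, 3 SD over the mean compound inhibition, cut at about 44% in these data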
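Detection: OD615 turbidity measurement; Material: Saccharomyces cerevisiae DeaD strain BB579, replicative lifespan model yeast; Timing: 48 h exposure, 30 °C; Doses: single 10 µM dose; Medium: CSMM-D restrictive synthetic medium containing dextrose (glucose); Controls: amphotericin B at 10 µg/mL as positive control.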
Phagocytosis inh = blocks phagocytosis by macrophages; J774A.1 macrophage IgG-bead phagocytosis, imaging; inhibition, % at 5 µM; 0.07% of 110,000 active; AID 1029;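 active = inhibition above the mean of the plate negative controls plus 5 SD, cut at about 13% in these data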;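 note: phagocytic index as fraction of beads internalized from green versus red external bead signal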
RAM efflux-def = RAM network inhibition, efflux-deficient strain; S. cerevisiae efflux-deficient reporter strain, 5-FOA growth OD615, 2 days; 1,200 tested, under 10 active; AID 1305; max inhibition, %; shares compounds with RAM inhibit; call rule not given here
Numbers stand for hits; – = inactive; · = no result shown. Shown are actives, neighbours in structure and some others; about 2.7% of the full set was active somewhere.

SMILES	Yeast life ext	RAM inhibit	Yeast growth inh	Phagocytosis inh	RAM efflux-def
CC1CCc2c(sc3nc(CSc4n[nH]c(N)n4)[nH]c(=O)c23)C1 (stereo unspecified)	–	11.7	–	–	–
Cc1ccc(OCC(=O)N2CCN(C3CCC(c4ccccc4)CC3)CC2)cc1 (stereo unspecified)	·	–	·	·	·
CCOCCSc1nc2c(c(-c3cccs3)c1C#N)CC/C2=C/c1cccs1	–	12.0	–	–	–
COc1ccccc1OCCCn1cc(C(=O)c2ccco2)c2ccccc21	–	10.3	–	–	·
Cc1cc(OCC(=O)Nc2c(C)n(C)n(-c3ccccc3)c2=O)c2c3c(c(=O)oc2c1)CCC3	·	·	·	–	·
CCOc1ccccc1OCC(=O)Nc1ccc(Cl)cc1C(=O)c1ccccc1	–	9.6	–	–	·
CCOC(=O)C1SC2(C(F)F)CC1(O)c1c(c(OC)c3occc3c1OC)O2 (stereo unspecified)	–	–	–	–	·
O=C(c1cccs1)c1cn(Cc2ccccc2Cl)c2ccccc12	–	–	–	–	·
O=C(Cn1cc(C(=O)c2ccccc2)c2ccccc21)NCc1ccco1	–	–	–	–	·
CN(C)c1ccc(/C=C/C=C2/C(=O)NC(=O)N(c3ccccc3)C2=O)cc1	·	25.8	·	·	–
Cc1ccc(C(=O)NC(O)C(Cl)(Cl)Cl)cc1 (stereo unspecified)	–	–	–	–	·
CCCCCn1c(=O)c(C(=O)Nc2nc(CC(=O)OCC)cs2)c(O)c2ccccc21	·	25.3	·	·	–
OCCOCC#CCN1CCOCC1	–	–	–	–	·
CC(C)[C@H](CN(N=O)[C@@H](Cc1ccccc1)CN(C)N=O)N(CCc1ccccc1)N=O	·	13.2	·	·	–
O=C(C(=O)N1CCOCC1)c1cn(Cc2c(F)cccc2Cl)c2ccccc12	·	–	·	·	·
COc1ccccc1OCC(=O)Nc1ccc(Cl)cc1C(=O)c1ccccc1	–	–	–	–	·
CCOP(=O)(OCC)C(Nc1cccc(C(F)(F)F)c1)c1ccc(Br)cc1 (stereo unspecified)	–	12.3	–	–	–
CCCCN1C(=O)/C(=C/c2ccc(N3CCCCCC3)cc2)C(=O)NC1=S	–	–	–	–	·
O=[N+]([O-])/C=C/c1c(OCc2ccccc2)ccc2ccccc12	–	12.9	–	·	–
Cc1ccc(/C=C/C2=NN(Cc3ccc(Cl)c(Cl)c3)C(=O)CC2)cc1	–	12.0	–	–	–
Cc1oc2ccc(OC(=O)N(C)C)cc2c1C(=O)OC(C)C	–	–	–	–	·
CC(=O)c1cc(C#N)c(N2CCN(C)CC2)nc1C	·	–	·	·	·
CCN1C(=O)/C(=C/c2ccc3c(c2)CCN3CCCCl)C(=O)NC1=S	–	16.5	–	–	–
Cc1ccc(-n2cc(CNC(C)Cc3cnccn3)c(-c3cccc(C)c3)n2)cc1 (stereo unspecified)	·	–	·	·	·
CCOC(=O)c1c(-c2ccc(OC)cc2)oc2ccc(OC(=O)N(C)C)cc12	–	14.5	–	–	–
CCCCCn1c(=O)c(C(=O)Nc2cnccn2)c(O)c2ccccc21	·	11.8	·	·	–
O=C(c1ccco1)c1cn(Cc2ccc(Cl)cc2)c2ccccc12	–	11.1	–	–	·
COc1cccc(C2(C#N)CCN(C)CC2)c1	·	–	·	·	·
CN1C2CCC1CC(OC(=O)c1cc(Cl)cc(Cl)c1)C2 (stereo unspecified)	–	–	–	–	·
COc1ccc(CCNCc2sccc2C)cc1OC	·	–	·	·	·

Bioassay records from PubChem BioAssay.
